Laboratory results reported in ChEMBL document CHEMBL4219194, “Diversity-oriented synthesis of pyrazoles derivatives from flavones and isoflavones leads to the discovery of promising reversal agents of fluconazole resistance in Candida albicans” (2018).
Converted amounts (≈) assume the structure as drawn.

How the values were obtained:
Assay type in all cases: functional
[1] = system: Candida albicans; experiment: Potentiation of fluconazole-induced antifungal activity against drug-resistant Candida albicans 28I after 48 hrs by broth microdilution checkerboard method
How it was run: (§1)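 Broth microdilution checkerboard of fluconazole crossed with the test compound against clinical FLC-resistant isolates. MIC80 is read for each agent alone and in combination, and FICI is calculated. Synergy is FICI ≤0.5, indifference >0.5-4, and antagonism >4.0.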

[2] = system: Candida albicans; experiment: Potentiation of fluconazole-induced antifungal activity against drug-resistant Candida albicans 28J after 48 hrs by broth microdilution checkerboard method; how it was run: as §1
[3] = system: Candida albicans; experiment: Potentiation of fluconazole-induced antifungal activity against drug-resistant Candida albicans 28J assessed as fluconazole MIC80 after 48 hrs by broth microdilution checkerboard method; how it was run: as §1
[4] = system: Candida albicans; experiment: Antifungal activity against drug-resistant Candida albicans 28J after 48 hrs by broth microdilution method
How it was run: (§2)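 Clinical fluconazole-resistant isolates tested in broth microdilution with the compound alone. The endpoint is MIC80, the lowest concentration giving 80% growth inhibition, in µg/mL.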

[5] = system: Candida albicans; experiment: Synergistic antifungal activity against drug-resistant Candida albicans 28I after 48 hrs in presence of fluconazole by broth microdilution checkerboard method; how it was run: as §1
[6] = system: Candida albicans; experiment: Antifungal activity against Candida albicans SC5314 after 48 hrs by broth microdilution method; conditions: SC5314, 48 h
How it was run: (§3)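 MIC80 read by broth microdilution, with fluconazole as the positive antifungal agent. Values are reported in µg/mL as means of three independent experiments. Strains: wild-type SC5314 and DSY654, which lacks the Cdr1 and Cdr2 efflux pumps.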

[7] = system: Candida albicans; experiment: Antifungal activity against fluconazole-resistant Candida albicans 28A after 48 hrs by broth microdilution method; how it was run: as §2
[8] = system: Candida albicans; experiment: Synergistic antifungal activity against fluconazole-resistant Candida albicans 28A after 48 hrs in presence of fluconazole by broth microdilution checkerboard method
How it was run: (§4)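 Checkerboard dose-response matrix on strain 28A with gradients of fluconazole and the test compound in RPMI 1640, read after 48 h at 35 °C. MIC80 is taken alone and in combination, and FICI is calculated. Synergy is FICI ≤0.5, indifference >0.5-4, and antagonism >4.0.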

[9] = system: Candida albicans; experiment: Antifungal activity against drug-resistant Candida albicans 28I after 48 hrs by broth microdilution method; how it was run: as §2
[10] = system: Candida albicans; experiment: Potentiation of fluconazole-induced antifungal activity against drug-resistant Candida albicans 28I assessed as fluconazole MIC80 after 48 hrs by broth microdilution checkerboard method; how it was run: as §1
[11] = system: Candida albicans; experiment: Potentiation of fluconazole-induced antifungal activity against fluconazole-resistant Candida albicans 28A after 48 hrs by broth microdilution checkerboard method; how it was run: as §4
[12] = system: Candida albicans; experiment: Synergistic antifungal activity against drug-resistant Candida albicans 28J after 48 hrs in presence of fluconazole by broth microdilution checkerboard method; how it was run: as §1
[13] = system: Candida albicans; experiment: Antifungal activity against CDR1 and CDR2 efflux pump deficient Candida albicans DSY654 after 48 hrs by broth microdilution method; conditions: DSY654, 48 h; how it was run: as §3
[14] = system: Candida albicans; experiment: Potentiation of fluconazole-induced antifungal activity against fluconazole-resistant Candida albicans 28A assessed as fluconazole MIC80 after 48 hrs by broth microdilution checkerboard method; how it was run: as §4

SMILES | fractional inhibitory concentration index (FICI) [1] | fractional inhibitory concentration index (FICI) [2] | MIC80 [3] | MIC80 [4] | MIC80 [5] | MIC80 [6] | MIC80 [7] | MIC80 [8] | MIC80 [9] | MIC80 [10] | fractional inhibitory concentration index (FICI) [11] | MIC80 [12] | MIC80 [13] | MIC80 [14]
COc1cc(O)c(-c2cc(-c3ccccc3)n[nH]2)c(OC)c1 | 0.252 | 0.254 | 0.5 µg/mL | 32 µg/mL (≈ 108 µM) | 8 µg/mL | 8 µg/mL (≈ 27 µM) | 32 µg/mL (≈ 108 µM) | 8 µg/mL | 32 µg/mL (≈ 108 µM) | 0.25 µg/mL | 0.252 | 8 µg/mL | 1 µg/mL (≈ 3.37 µM) | 0.25 µg/mL
OC(Cn1cncn1)(Cn1cncn1)c1ccc(F)cc1F [FLUCONAZOLE] |  |  |  | > 128 µg/mL |  | 2 µg/mL (≈ 6.53 µM) | > 128 µg/mL |  | > 128 µg/mL |  |  |  | 0.25 µg/mL (≈ 0.816 µM) | 
OCCn1cc(-c2ccc(O)cc2)c(-c2ccc(O)cc2O)n1 |  |  |  |  |  | > 128 µg/mL | > 128 µg/mL | > 128 µg/mL |  |  | 2 |  | > 128 µg/mL | > 128 µg/mL
Oc1cc(O)c(-c2cc(-c3ccccc3)n[nH]2)c(O)c1 |  |  |  |  |  | > 128 µg/mL | > 128 µg/mL | 8 µg/mL |  |  | 0.078 |  | > 128 µg/mL | 2 µg/mL
Oc1ccc(-c2cn[nH]c2-c2c(O)cc(O)cc2O)cc1 |  |  |  |  |  | > 128 µg/mL | > 128 µg/mL | > 128 µg/mL |  |  | 2 |  | > 128 µg/mL | > 128 µg/mL
